ChEMBL document CHEMBL1221267, “Synthesis, in vitro and in vivo evaluation of 3-arylisoquinolinamines as potent antitumor agents” (Bioorg Med Chem Lett, 2010)

Experiments:
HCT-15 [1] = assay: Cell cycle arrest in human HCT15 cells assessed as accumulation at sub-G1 phase at 10 nM after 48 hrs using propidium iodide staining by flow cytometry; type: functional
Outline: (§1)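 HCT-15 cells plated at about 10^6 per 100-mm dish, grown 24 h, then given fresh medium with compound. Harvested by trypsinization at 24 h and 48 h, fixed in 70% ethanol, stained with 0.2% NP-40, RNase A (30 µg/ml) and propidium iodide (50 µg/ml) in phosphate–citrate buffer pH 7.2. DNA content by flow cytometry, at least 20,000 cells per analysis.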

SNB-19 = assay: Antitumor activity against human SNB19 by sulforhodamine B assay; type: functional, cell-based
Outline: (§2)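 Human tumour lines from ATCC; growth inhibition by sulforhodamine B staining, absorbance read at 530 nm; IC50 taken as the drug concentration inhibiting cell growth by 50%, calculated by curve fitting.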

HCT-15 [2] = assay: Cell cycle arrest in human HCT15 cells assessed as accumulation at G0/G1 phase at 1 nM after 48 hrs using propidium iodide staining by flow cytometry; type: functional; outline: as §1
OVCAR-3 = assay: Antitumor activity against human OVCAR-3 by sulforhodamine B assay; type: functional, cell-based; outline: as §2
HCT-116 [3] = assay: Antitumor activity against human HCT116 by sulforhodamine B assay; type: functional, cell-based; outline: as §2
HCT-15 [4] = assay: Antitumor activity against paclitaxel-resistant human HCT15 cells xenografted in BALB/c mouse assessed as tumor growth inhibition at 10 mg/kg, ip qd thrice a week from day 10 to day 29; type: functional; settings: HCT-15, ip, route intraperitoneal
Outline: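 Female athymic BALB/c nu/nu mice, six weeks old, received 1 × 10^6 paclitaxel-resistant HCT-15 cells in 0.2 ml RPMI subcutaneously in the right flank. Once tumors were in range, mice were assigned to groups. Dosing was 10 mg/kg/day ip in 5% Cremophor plus 5% ethanol in PBS, three times weekly, days 10–29. Tumor diameters were measured by caliper every 3–5 days. Body weight was monitored.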

HCT-15 [5] = assay: Cell cycle arrest in human HCT15 cells assessed as accumulation at S phase at 10 nM after 48 hrs using propidium iodide staining by flow cytometry; type: functional; outline: as §1
HCT-15 [6] = assay: Cell cycle arrest in human HCT15 cells assessed as accumulation at G2/M phase at 10 nM after 24 hrs using propidium iodide staining by flow cytometry; type: functional; outline: as §1
HCT-15 [7] = assay: Antitumor activity against human paclitaxel-resistant HCT15 by sulforhodamine B assay; type: functional, cell-based; outline: as §2
HCT-15 [8] = assay: Cell cycle arrest in human HCT15 cells assessed as accumulation at G0/G1 phase at 10 nM after 24 hrs using propidium iodide staining by flow cytometry; type: functional; outline: as §1
PANC-1 = assay: Antitumor activity against human PANC1 by sulforhodamine B assay; type: functional, cell-based; outline: as §2
HCT-15 [9] = assay: Cell cycle arrest in human HCT15 cells assessed as accumulation at sub-G1 phase at 10 nM after 24 hrs using propidium iodide staining by flow cytometry; type: functional; outline: as §1
HCT-15 [10] = assay: Cell cycle arrest in human HCT15 cells assessed as accumulation at G2/M phase at 1 nM after 24 hrs using propidium iodide staining by flow cytometry; type: functional; outline: as §1
MDA-MB-231 = assay: Antitumor activity against human MDA-MB-231 by sulforhodamine B assay; type: functional, cell-based; outline: as §2
HCT-15 [11] = assay: Cell cycle arrest in human HCT15 cells assessed as accumulation at G2/M phase at 10 nM after 48 hrs using propidium iodide staining by flow cytometry; type: functional; outline: as §1
HCT-15 [12] = assay: Cell cycle arrest in human HCT15 cells assessed as accumulation at sub-G1 phase at 1 nM after 24 hrs using propidium iodide staining by flow cytometry; type: functional; outline: as §1
Mus musculus [13] = assay: Toxicity in BALB/c mouse at 10 mg/kg, ip qd thrice a week from day 10 to day 29; type: organism-based; design: dose 10 mg/kg, route intraperitoneal; settings: in vivo
Outline: (§3)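 Female athymic BALB/c nu/nu mice, six weeks old, carrying subcutaneous right-flank HCT-15 xenografts (1×10^6 cells in 0.2 ml RPMI). Dosed 10 mg/kg/day ip three times weekly, days 10–29, in 5% Cremophor/5% ethanol in PBS; vehicle-only controls. Body weight monitored alongside caliper tumour measurements every 3–5 days.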

PC-3 = assay: Antitumor activity against human PC3 by sulforhodamine B assay; type: functional, cell-based; outline: as §2
HCT-15 [14] = assay: Cell cycle arrest in human HCT15 cells assessed as accumulation at sub-G1 phase at 1 nM after 48 hrs using propidium iodide staining by flow cytometry; type: functional; outline: as §1
HCT-15 [15] = assay: Cell cycle arrest in human HCT15 cells assessed as accumulation at S phase at 10 nM after 24 hrs using propidium iodide staining by flow cytometry; type: functional; outline: as §1
HCT-15 [16] = assay: Cell cycle arrest in human HCT15 cells assessed as accumulation at G0/G1 phase at 10 nM after 48 hrs using propidium iodide staining by flow cytometry; type: functional; outline: as §1
HCT-15 [17] = assay: Cell cycle arrest in human HCT15 cells assessed as accumulation at S phase at 1 nM after 24 hrs using propidium iodide staining by flow cytometry; type: functional; outline: as §1
CAKI-1 = assay: Antitumor activity against human Caki1 by sulforhodamine B assay; type: functional, cell-based; outline: as §2
Mus musculus [18] = assay: Toxicity in BALB/c mouse assessed as change in body weight at 10 mg/kg, ip qd thrice a week from day 10 to day 29; type: organism-based; design: dose 10 mg/kg, route intraperitoneal; settings: in vivo; outline: as §3
HCT-15 [19] = assay: Cell cycle arrest in human HCT15 cells assessed as accumulation at G2/M phase at 1 nM after 48 hrs using propidium iodide staining by flow cytometry; type: functional; outline: as §1
HCT-116 [20] = assay: Resistant index, ratio of IC50 for paclitacel-resistant human HCT15 cells to IC50 for human HCT116 cells; type: functional
Outline: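 Index computed as IC50 in HCT-15 divided by IC50 in HCT 116, both from sulforhodamine B growth inhibition with absorbance at 530 nm.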

SK-MEL-28 = assay: Antitumor activity against human SK-MEL-28 by sulforhodamine B assay; type: functional, cell-based; outline: as §2
HCT-15 [21] = assay: Cell cycle arrest in human HCT15 cells assessed as accumulation at G0/G1 phase at 1 nM after 24 hrs using propidium iodide staining by flow cytometry; type: functional; outline: as §1

Work on COc1cccc(-c2cc3ccc(N(C)C)cc3c(N)n2)c1.Cl yielded an Activity (HCT-15 [1]) of 24.76%, an IC50 (SNB-19) of 0.032 µM and an Activity (HCT-15 [2]) of 59.52%. It also gave an IC50 (OVCAR-3) of 0.014 µM, an IC50 (HCT-116 [3]) of 0.017 µM and an inhibition in vivo at 10 mg/kg (HCT-15 [4]) of 69.2%. It also gave an Activity (HCT-15 [5]) of 18.59%, an Activity (HCT-15 [6]) of 16.21% and an IC50 (HCT-15 [7]) of 0.015 µM. The Activity (HCT-15 [8]) was 62.51%, the IC50 (PANC-1) was 0.019 µM and the Activity (HCT-15 [9]) was 19.6%. For the same compound, the Activity (HCT-15 [10]) was 20.2%, the IC50 (MDA-MB-231) was 0.021 µM and the Activity (HCT-15 [11]) was 12.74%. The Activity (HCT-15 [12]) was 0.9%, the Activity (Mus musculus [13]) was “Non-toxic” and the IC50 (PC-3) was 0.019 µM. It also gave an Activity (HCT-15 [14]) of 3.78%, an Activity (HCT-15 [15]) of 21.28% and an Activity (HCT-15 [16]) of 68.67%. The Activity (HCT-15 [17]) was 29.02%, the IC50 (CAKI-1) was 0.022 µM and the Activity (Mus musculus [18]) was “Non-toxic”. For the same compound, the Activity (HCT-15 [19]) was 17.2%, the “Ratio IC50” value (HCT-116 [20]) was 0.88 and the IC50 (SK-MEL-28) was 0.032 µM. The Activity (HCT-15 [21]) was 50.78%.
